Data from ChEMBL document CHEMBL3232904, “Discovery of novel quinoline carboxylic acid series as DGAT1 inhibitors” (Bioorg Med Chem Lett, 2014).
Converted amounts (≈) assume the structure as drawn.

Columns and labels:
[1] = target: T1, Diacylglycerol O-acyltransferase 1 (Homo sapiens, UniProt O75907); assay: Inhibition of human DGAT1
T1 sequence (O75907 whole entry): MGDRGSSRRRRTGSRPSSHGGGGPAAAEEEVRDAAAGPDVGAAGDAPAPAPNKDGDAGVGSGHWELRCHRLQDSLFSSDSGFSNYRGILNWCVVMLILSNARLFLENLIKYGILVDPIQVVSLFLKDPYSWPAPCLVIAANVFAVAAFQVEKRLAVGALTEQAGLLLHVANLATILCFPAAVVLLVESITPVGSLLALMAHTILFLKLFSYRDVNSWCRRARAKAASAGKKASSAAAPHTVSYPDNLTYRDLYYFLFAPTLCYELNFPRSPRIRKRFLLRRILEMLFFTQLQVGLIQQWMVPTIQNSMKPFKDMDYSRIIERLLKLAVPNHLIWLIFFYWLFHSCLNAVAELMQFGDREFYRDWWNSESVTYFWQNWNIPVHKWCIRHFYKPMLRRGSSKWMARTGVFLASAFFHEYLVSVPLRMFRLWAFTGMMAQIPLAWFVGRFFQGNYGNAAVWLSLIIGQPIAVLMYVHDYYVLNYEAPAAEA

[2] = target: T2, Diacylglycerol O-acyltransferase 2 (Homo sapiens, UniProt Q96PD7); assay: Inhibition of human DGAT2
T2 sequence (Q96PD7 whole entry): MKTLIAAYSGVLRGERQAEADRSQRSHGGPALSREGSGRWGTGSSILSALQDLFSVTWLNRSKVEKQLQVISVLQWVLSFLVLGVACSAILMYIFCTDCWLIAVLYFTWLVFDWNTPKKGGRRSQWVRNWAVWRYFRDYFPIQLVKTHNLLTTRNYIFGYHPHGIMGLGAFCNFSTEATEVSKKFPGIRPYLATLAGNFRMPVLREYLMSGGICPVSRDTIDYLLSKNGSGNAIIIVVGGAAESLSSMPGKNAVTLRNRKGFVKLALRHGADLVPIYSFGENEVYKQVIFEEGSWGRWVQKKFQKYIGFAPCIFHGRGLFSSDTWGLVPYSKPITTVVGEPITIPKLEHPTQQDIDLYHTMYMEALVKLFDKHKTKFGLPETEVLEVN

[3] = Drug degradation in human plasma at 25 degC after 12 hrs; assay type: ADME, cell-free; details: read-out: Drug degradation
Mus musculus [4] = assay: Reduction of postprandial plasma triglyceride level in C57BL/6J mouse at 10 mg/kg, po administered 15 mins prior to corn oil bolus challenge measured after 2 hrs relative to vehicle-treated control; assay type: functional; design: scale not given: the % may be the effect or the level left
In short: (§1)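 Vehicle is 20% hydroxypropyl-β-cyclodextrin; compound or vehicle is given 15 min before time 0. Mice receive a 0.25 mL corn oil bolus at time 0. Terminal blood is taken by heart puncture at 120 min. Plasma TG is measured by an enzymatic colorimetric kit with absorbance read at 600 nm. Values are the mean ± SEM from eight studies, as % reduction versus vehicle.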

[5] = target: T3, Sterol O-acyltransferase 2 (Homo sapiens, UniProt O75908); assay: Inhibition of human ACAT2
T3 sequence (O75908 whole entry): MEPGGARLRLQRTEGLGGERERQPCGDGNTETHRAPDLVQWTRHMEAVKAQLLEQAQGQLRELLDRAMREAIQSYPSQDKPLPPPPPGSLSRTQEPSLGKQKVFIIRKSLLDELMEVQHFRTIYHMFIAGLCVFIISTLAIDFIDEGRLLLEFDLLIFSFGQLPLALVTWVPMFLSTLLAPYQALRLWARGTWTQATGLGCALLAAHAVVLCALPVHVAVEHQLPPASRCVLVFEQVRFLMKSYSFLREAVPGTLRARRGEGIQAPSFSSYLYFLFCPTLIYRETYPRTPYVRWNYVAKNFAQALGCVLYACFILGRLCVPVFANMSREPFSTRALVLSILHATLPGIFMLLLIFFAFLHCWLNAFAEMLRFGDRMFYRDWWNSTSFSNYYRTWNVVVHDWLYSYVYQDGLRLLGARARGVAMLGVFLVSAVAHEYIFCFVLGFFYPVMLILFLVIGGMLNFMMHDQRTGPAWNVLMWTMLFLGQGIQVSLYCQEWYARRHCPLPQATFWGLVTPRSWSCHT
In short: (§2)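 IC50 values are the average of at least two independent determinations.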

[6] = target: T4, Diacylglycerol O-acyltransferase 1 (Mus musculus, UniProt Q9Z2A7); assay: Inhibition of mouse DGAT1; in short: as §2
T4 sequence (Q9Z2A7 whole entry): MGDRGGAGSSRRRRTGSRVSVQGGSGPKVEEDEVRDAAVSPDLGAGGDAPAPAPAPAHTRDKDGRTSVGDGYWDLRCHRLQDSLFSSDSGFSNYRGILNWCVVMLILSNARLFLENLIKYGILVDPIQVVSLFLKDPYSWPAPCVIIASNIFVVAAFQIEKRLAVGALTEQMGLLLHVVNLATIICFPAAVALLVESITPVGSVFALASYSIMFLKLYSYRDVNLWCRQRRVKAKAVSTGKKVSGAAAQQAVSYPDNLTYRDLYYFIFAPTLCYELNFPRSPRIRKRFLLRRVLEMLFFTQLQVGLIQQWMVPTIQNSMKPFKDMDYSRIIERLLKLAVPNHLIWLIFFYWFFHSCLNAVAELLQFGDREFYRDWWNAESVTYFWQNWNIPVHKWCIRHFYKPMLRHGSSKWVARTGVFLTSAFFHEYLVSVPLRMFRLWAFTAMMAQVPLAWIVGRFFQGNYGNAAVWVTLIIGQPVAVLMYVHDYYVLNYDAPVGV

[7] = AUC in rat at 10 mg/kg, po; assay type: ADME, organism-based; design: dose 10 mg/kg, route oral; details: plasma
[8] = Oral bioavailability in rat at 10 mg/kg; assay type: ADME, organism-based; details: in vivo
[9] = Clearance in human hepatocytes assessed per million cells; assay type: ADME, cell-based, Hepatocyte; details: read-out: CLH
[10] = Permeability across human Caco2 cells; assay type: ADME, cell-based; details: Caco-2, read-out: permeability
[11] = Solubility of the compound; assay type: physicochemical
[12] = Half life in rat at 10 mg/kg, po; assay type: ADME, organism-based; design: dose 10 mg/kg, route oral; details: in vivo
[13] = Plasma protein binding in rat; assay type: ADME, cell-free; details: read-out: PPB (converted)
[14] = Clearance in rat hepatocytes assessed per million cells; assay type: ADME, cell-based, Hepatocyte; details: read-out: CLH
CYP1A1 = target: T5, CYP1A1 (Homo sapiens, UniProt P04798); assay: Induction of CYP1A1 (unknown origin) at 30 uM; assay type: ADME; details: read-out: FC
T5 sequence (P04798 whole entry): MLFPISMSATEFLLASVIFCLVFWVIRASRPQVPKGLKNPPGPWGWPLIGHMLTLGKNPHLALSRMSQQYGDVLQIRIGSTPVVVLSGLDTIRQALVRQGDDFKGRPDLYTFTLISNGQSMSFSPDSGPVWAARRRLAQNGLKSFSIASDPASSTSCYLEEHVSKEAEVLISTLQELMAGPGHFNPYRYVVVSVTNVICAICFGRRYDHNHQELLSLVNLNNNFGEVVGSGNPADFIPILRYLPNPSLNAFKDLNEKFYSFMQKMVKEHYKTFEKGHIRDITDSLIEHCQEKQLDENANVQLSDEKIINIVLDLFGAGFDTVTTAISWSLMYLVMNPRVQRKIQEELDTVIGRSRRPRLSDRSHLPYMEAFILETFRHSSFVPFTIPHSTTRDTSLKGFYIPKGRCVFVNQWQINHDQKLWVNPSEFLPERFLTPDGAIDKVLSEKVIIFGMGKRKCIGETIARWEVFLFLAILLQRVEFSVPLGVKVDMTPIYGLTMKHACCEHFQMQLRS

[15] = Metabolic stability in human plasma assessed as compound recovery at 25 degC after 6 days; assay type: ADME, cell-free; details: read-out: Drug recovery
[16] = Solubility of the compound at pH 7; assay type: physicochemical; details: buffer
[17] = target: T6, Sterol O-acyltransferase 1 (Homo sapiens, UniProt P35610); assay: Inhibition of human ACAT1; in short: as §2
T6 sequence (P35610 whole entry): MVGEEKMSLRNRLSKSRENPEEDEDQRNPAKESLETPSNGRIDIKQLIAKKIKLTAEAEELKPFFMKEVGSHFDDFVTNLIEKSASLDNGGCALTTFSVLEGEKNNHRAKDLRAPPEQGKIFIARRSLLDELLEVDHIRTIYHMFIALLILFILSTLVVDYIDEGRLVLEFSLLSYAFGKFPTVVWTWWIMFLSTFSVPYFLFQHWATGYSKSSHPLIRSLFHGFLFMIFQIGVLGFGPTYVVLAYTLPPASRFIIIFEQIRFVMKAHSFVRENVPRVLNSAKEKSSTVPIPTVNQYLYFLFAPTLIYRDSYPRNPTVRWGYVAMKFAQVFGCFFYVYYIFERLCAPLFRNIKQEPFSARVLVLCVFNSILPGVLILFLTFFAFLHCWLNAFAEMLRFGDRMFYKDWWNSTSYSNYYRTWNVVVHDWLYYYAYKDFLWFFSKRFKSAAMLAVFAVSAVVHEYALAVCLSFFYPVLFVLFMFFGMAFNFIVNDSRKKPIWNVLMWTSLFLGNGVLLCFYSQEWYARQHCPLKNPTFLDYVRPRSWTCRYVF

Plasma [18] = assay: Metabolic stability in mouse plasma at 25 degC; assay type: ADME, cell-free
Mus musculus [19] = assay: Reduction of postprandial plasma triglyceride level in C57BL/6J mouse at 3 mg/kg, po administered 15 mins prior to corn oil bolus challenge measured after 2 hrs relative to vehicle-treated control; assay type: functional; design: scale not given: the % may be the effect or the level left; in short: as §1
Plasma [20] = assay: Metabolic stability in rat plasma at 25 degC; assay type: ADME, cell-free
Plasma [21] = assay: Metabolic stability in human plasma at 25 degC; assay type: ADME, cell-free

IC50 [1] | IC50 [6] | AUC [7] | Compound | Activity (Mus musculus [4]) | other results
37 nM | – | – | O=C(O)C[C@H]1CC[C@H](c2ccc(-c3ccc4c(ccn4C(=O)Nc4ccccc4)c3)cc2)CC1 | -45% | IC50 [2]: > 50 µM; metabolised at 12 h [3]: 40%; IC50 [5]: 3 µM
– | 3840 nM | – | O=C(O)C[C@H]1CC[C@H](c2ccc(-c3ccc4oc(Nc5ccccc5)nc4c3)cc2)CC1 | – | –
– | > 10000 nM | – | O=C(O)C[C@H]1CC[C@H](c2ccc(-c3ccc4nc(Nc5ccccc5)ncc4c3)cc2)CC1 | – | –
– | > 5000 nM | – | O=C(O)C[C@H]1CC[C@H](c2ccc(-c3ccc4nc(C(=O)Nc5ccccc5)[nH]c4c3)cc2)CC1 | – | –
– | 1090 nM | – | O=C(O)C[C@H]1CC[C@H](c2ccc(-c3ccc4cc(C(=O)Nc5ccccc5)[nH]c4c3)cc2)CC1 | – | –
– | 284 nM | 1.3 µM·h | O=C(O)C[C@H]1CC[C@H](c2ccc(-c3ccc4c(C(=O)Nc5ccccc5)c[nH]c4c3)cc2)CC1 | 23% | –
– | 84 nM | 79 µM·h | O=C(O)C[C@H]1CC[C@H](c2ccc(-c3ccc4c(c3)CCCN4C(=O)Nc3ccccc3)cc2)CC1 | -15% | –
> 10000 nM | 1670 nM | – | O=C(O)C[C@H]1CC[C@H](c2ccc(-c3ccc4c(c3)C(=O)CCN4C(=O)Nc3ccccc3)cc2)CC1 | – | –
– | 4820 nM | – | O=C(O)C[C@H]1CC[C@H](c2ccc(-c3ccc4c(c3)NCCN4C(=O)Nc3ccccc3)cc2)CC1 | – | –
> 10000 nM | > 10000 nM | – | CN1CCN(C(=O)Nc2ccccc2)c2ccc(-c3ccc([C@H]4CC[C@H](CC(=O)O)CC4)cc3)cc2C1 | – | –
– | 69 nM | 17 µM·h | O=C(O)C[C@H]1CC[C@H](c2ccc(-c3ccc4c(c3)CCN4C(=O)Nc3ccccc3)cc2)CC1 | -13% | bioavailability [8]: > 90%; hepatocyte CLint [9]: 3 µL/min/1e6 cells; Papp [10]: 17 ×10⁻⁶ cm/s; solubility [11]: 50 µM (≈ 22.7 µg/mL); half-life [12]: 180 min; metabolised at 12 h [3]: 20%; fraction unbound [13]: 0.002; hepatocyte CLint [14]: 13 µL/min/1e6 cells
65 nM | 40 nM | 58 µM·h | O=C(O)C[C@H]1CC[C@H](c2ccc(-c3ccc4c(c3)OCCN4C(=O)Nc3ccccc3)cc2)CC1 | -52% | hepatocyte CLint [9]: 11 µL/min/1e6 cells; fold induction at 30 µM (CYP1A1): 10; Papp [10]: 44.8 ×10⁻⁶ cm/s; solubility [11]: 100 µM (≈ 47.1 µg/mL); IC50 [2]: > 10 µM; half-life [12]: 240 min; fraction unbound [13]: 0.002; hepatocyte CLint [14]: 9 µL/min/1e6 cells; remaining at 144 h [15]: 80%; IC50 [5]: 9.7 µM
– | 8 nM | – | O=C(O)C[C@H]1CC[C@H](c2ccc(-c3ccc4c(C(=O)Nc5ccccc5)cccc4c3)cc2)CC1 | 0% | solubility [16]: 10 µM (≈ 4.64 µg/mL)
41 nM | 23 nM | 5 µM·h | O=C(O)C[C@H]1CC[C@H](c2ccc(-c3ccc4c(C(=O)Nc5ccccc5)ccnc4c3)cc2)CC1 | -85% | Papp [10]: 54.2 ×10⁻⁶ cm/s; solubility [11]: 50 µM (≈ 23.2 µg/mL); IC50 [17]: 4.17 µM
– | 23 nM | 0.03 µM·h | CC(C)c1cccc(NC(=O)c2ccnc3cc(-c4ccc([C@H]5CC[C@H](CC(=O)O)CC5)cc4)ccc23)c1 | – | Stability (Plasma [18]): 12 h; Activity (Mus musculus [19]): -76%; Stability (Plasma [20]): 12 h; Stability (Plasma [21]): 12 h
– | 1.4 nM | 10 µM·h | Cc1cc(C(=O)NCCCCCc2ccccc2)c2ccc(-c3ccc([C@H]4CC[C@H](CC(=O)O)CC4)cc3)cc2n1 | – | Activity (Mus musculus [19]): -58%
– | 69 nM | 34 µM·h | Cc1cc(C(=O)Nc2ccccc2)c2ccc(-c3ccc(OCC(C)(C)C(=O)O)nc3)cc2n1 | – | Activity (Mus musculus [19]): -91%; IC50 [5]: 1.55 µM
122 nM | 23 nM | – | Cc1cc(C(=O)Nc2ccccc2)c2ccc(-c3ccc(OCC(C)(C)C(=O)O)[n+]([O-])c3)cc2n1 | – | Activity (Mus musculus [19]): -40%; IC50 [5]: 13.3 µM
